Measurements from ChEMBL document CHEMBL3585292, “Anti-dormant mycobacterial activity and target analysis of nybomycin produced by a marine-derived Streptomyces sp” (2015).
In brackets after ≈: the same amount, converted by molar mass. Activity calls are given as the source filed them. The calls are words filed in the database; no cut-off is given here.

Legend:
[1] = Binding affinity to pMV206 DNA (unknown origin) with cloned 700476 to 702854 bp of Mycobacterium bovis BCG genome overexpressed in Mycobacterium smegmatis ICHO1036 at 260 pmol after 1 hr by agarose gel electrophoresis
[2] = system: Mycolicibacterium smegmatis; experiment: Antibacterial activity against Mycobacterium smegmatis MC2 155 under aerobic condition after 36 hrs by MTT assay; type: functional; conditions: str. MC2 155, 36 h
In short: (§1)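 MTT microdilution. Mid-log bacilli in 7H9 with 10% OADC, 0.5% glycerol, 0.05% Tween 80, seeded at 1 × 10⁴ CFU/0.1 mL (M. smegmatis) or 1 × 10⁵ CFU/0.1 mL (BCG, M. tuberculosis), then serially diluted sample added. Aerobic incubation at 37 °C; hypoxic incubation at 37 °C under N2 with 0.2% O2. MTT (0.5 mg/mL, 50 µL) added for 12 h more, OD560 read to give MIC.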

[3] = system: Mycolicibacterium smegmatis; experiment: Antibacterial activity against Mycobacterium smegmatis MC2 155 under hypoxic condition after 96 hrs by MTT assay; type: functional; conditions: str. MC2 155, 96 h; in short: as §1
[4] = Binding affinity to pMV206 DNA (unknown origin) at 260 pmol after 1 hr by agarose gel electrophoresis
[5] = Binding affinity to pMV206 DNA (unknown origin) with cloned 696695 to 700844 bp of Mycobacterium bovis BCG genome overexpressed in Mycobacterium smegmatis ICHO1035 at 260 pmol after 1 hr by agarose gel electrophoresis
[6] = Inhibition of nybomycin probe (2) binding to pMV206 DNA (unknown origin) with cloned 700476 to 702854 bp of Mycobacterium bovis BCG genome overexpressed in Mycobacterium smegmatis ICHO1036 at 60 uM after 1 hr by agarose gel electrophoresis
[7] = system: Mycobacterium tuberculosis; experiment: Antibacterial activity against Mycobacterium tuberculosis H37Rv under aerobic condition after 7 days by MTT assay; type: functional; conditions: 168 h; in short: as §1
[8] = system: Mycolicibacterium smegmatis; experiment: Antibacterial activity against Mycobacterium smegmatis MC2 155 assessed as induction of morphological changes at 1 ug/ml after 48 hrs by phase contrast/scanning electron microscopic analysis; type: functional, organism-based; conditions: str. MC2 155
[9] = system: Mycolicibacterium smegmatis; experiment: Antibacterial activity against Mycobacterium smegmatis ICHO1034 harboring pMV206 with cloned 685769 to 689308 bp of Mycobacterium bovis BCG genome at 2 ug/ml by agar plate method; type: functional, organism-based
[10] = system: Mycolicibacterium smegmatis; experiment: Antibacterial activity against Mycobacterium smegmatis ICHO1037 harboring pMV261 with cloned 4109204 to 4110235 bp of Mycobacterium bovis BCG genome at 2 ug/ml by agar plate method; type: functional, organism-based
[11] = system: Mycolicibacterium smegmatis; experiment: Antibacterial activity against Mycobacterium smegmatis ICHO1036 harboring pMV206 with cloned 700476 to 702854 bp of Mycobacterium bovis BCG genome at 2 ug/ml by agar plate method; type: functional, organism-based
[12] = system: Mycolicibacterium smegmatis; experiment: Antibacterial activity against Mycobacterium smegmatis ICHO1038 harboring pMV261 with cloned 4126836 to 4129396 bp of Mycobacterium bovis BCG genome at 4 ug/ml by agar plate method; type: functional, organism-based
[13] = system: Mycolicibacterium smegmatis; experiment: Antibacterial activity against Mycobacterium smegmatis ICHO1034 harboring pMV206 with cloned 685769 to 689308 bp of Mycobacterium bovis BCG genome at 4 ug/ml by agar plate method; type: functional, organism-based
[14] = system: Mycolicibacterium smegmatis; experiment: Antibacterial activity against Mycobacterium smegmatis ICHO1035 harboring pMV206 with cloned 696695 to 700844 bp of Mycobacterium bovis BCG genome at 4 ug/ml by agar plate method; type: functional, organism-based
[15] = system: Mycolicibacterium smegmatis; experiment: Antibacterial activity against Mycobacterium smegmatis ICHO1035 harboring pMV206 with cloned 696695 to 700844 bp of Mycobacterium bovis BCG genome at 2 ug/ml by agar plate method; type: functional, organism-based
[16] = system: Mycobacterium tuberculosis; experiment: Antibacterial activity against Mycobacterium tuberculosis T1413 under aerobic condition after 7 days by MTT assay; type: functional; conditions: T1413, 168 h; in short: as §1
[17] = system: Mycolicibacterium smegmatis; experiment: Antibacterial activity against Mycobacterium smegmatis ICHO1037 harboring pMV261 with cloned 4109204 to 4110235 bp of Mycobacterium bovis BCG genome at 4 ug/ml by agar plate method; type: functional, organism-based
[18] = system: Mycobacterium tuberculosis; experiment: Antibacterial activity against Mycobacterium tuberculosis T1538 under aerobic condition after 7 days by MTT assay; type: functional; conditions: T1538, 168 h; in short: as §1
[19] = system: Mycolicibacterium smegmatis; experiment: Antibacterial activity against Mycobacterium smegmatis ICHO2012 harboring pYUB415 with cloned 686465 to 716464 bp of Mycobacterium bovis BCG genome at 2 ug/ml by agar plate method; type: functional, organism-based
[20] = system: Mycolicibacterium smegmatis; experiment: Antibacterial activity against Mycobacterium smegmatis ICHO2012 harboring pYUB415 with cloned 686465 to 716464 bp of Mycobacterium bovis BCG genome at 4 ug/ml by agar plate method; type: functional, organism-based
[21] = system: Mycolicibacterium smegmatis; experiment: Antibacterial activity against Mycobacterium smegmatis ICHO1036 harboring pMV206 with cloned 700476 to 702854 bp of Mycobacterium bovis BCG genome at 4 ug/ml by agar plate method; type: functional, organism-based

COC(=O)CCCc1cn(CCOCCOCCOCCOCCOCCOCCOCCOCCOCCOCCNC(=O)CCCC[C@@H]2SC[C@@H]3NC(=O)N[C@@H]32)nn1
Activity [1]: inactive | MIC [2]: > 200 µg/mL | MIC [3]: > 200 µg/mL

Cc1cc(=O)n2c3c(c4c(cc13)c(COC(=O)CCCc1cn(CCOCCOCCOCCOCCOCCOCCOCCOCCOCCOCCNC(=O)CCCC[C@@H]3SC[C@@H]5NC(=O)N[C@@H]53)nn1)cc(=O)n4C)OC2
Activity [1]: Active | Activity [4]: Active | Activity [5]: Active | MIC [2]: 25 µg/mL (≈ 21.8 µM) | MIC [3]: 6.25 µg/mL (≈ 5.46 µM)

NNC(=O)c1ccncc1 [ISONIAZID]
MIC [2]: 2.5 µg/mL (≈ 18.2 µM) | MIC [3]: 25 µg/mL (≈ 182 µM) | inhibition [6]: inactive

Cc1cc(=O)n2c3c(c4c(cc13)c(CO)cc(=O)n4C)OC2
MIC [7]: 4.2 µg/mL (≈ 14.1 µM) | Activity [8]: Active | Activity [9]: inactive | Activity [10]: Active | Activity [11]: inactive | Activity [12]: Active | Activity [13]: Active | Activity [14]: Active | Activity [15]: Active | MIC [16]: 6.3 µg/mL (≈ 21.1 µM) | Activity [17]: Active | MIC [18]: 5.2 µg/mL (≈ 17.4 µM) | MIC [2]: 1 µg/mL (≈ 3.35 µM) | Activity [19]: inactive | Activity [20]: inactive | MIC [3]: 1 µg/mL (≈ 3.35 µM) | Activity [21]: Active | inhibition [6]: Active
